ChEMBL document CHEMBL3525992, “Identification of 20(S)-protopanaxadiol metabolites in human liver microsomes and human hepatocytes” (Drug Metab Dispos, 2011)
Each block holds one molecule with its values, some of them ahead of it.

Experiments:
[1] = tested on: Hepatocyte; assay: Retention time of the compound in human hepatocytes treated with 20(S)-protopanaxadiol at 50 uM after 180 mins by liquid chromatography-electrospray ionization ion trap mass spectrometry; type: ADME, cell-based; conditions: 3 h
In short: (§1)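 Human hepatocytes (2 million cells/ml) in Williams' E medium with substrate 50 µM, 0.5% (v/v) final MeOH, 37°C for 3 h. Negative controls were substrate at 0 h and no substrate at 3 h. Quenched with equal volume acetonitrile, in duplicate. Methanol was added, then centrifugation, dry-down and reconstitution. Analysed by C8 reversed-phase LC with formic acid/methanol–ammonium acetate gradient, ESI ion trap MSⁿ, m/z 100–800.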

[2] = tested on: Liver microsome; assay: Drug level in mixed human liver microsomes treated with (20S,24S)-epoxydammarane-3,12,25-triol at 50 uM after 120 mins by liquid chromatography-electrospray ionization ion trap mass spectrometry in presence of UDPGA; type: ADME; conditions: 2 h
In short: (§2)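 Pooled HLM protein 1.0 mg/ml in 50 mM Tris-HCl pH 7.4 with 10 mM MgCl₂, 2 mM UDPGA and 25 µg/mL alamethicin. Preincubated 3 min at 37°C, then started with substrate (50 µM). Run 120 min, stopped with equal volume ice-cold acetonitrile. 0 min incubations served as controls, in duplicate. Processed and analysed by LC/ESI ion trap MSⁿ.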

[3] = tested on: Liver microsome; assay: Drug level in mixed human liver microsomes treated with (20S,24R)-epoxydammarane-3,12,25-triol at 50 uM after 120 mins by liquid chromatography-electrospray ionization ion trap mass spectrometry in presence of UDPGA; type: ADME; conditions: 2 h; in short: as §2
[4] = tested on: Liver microsome; assay: Drug metabolism in mixed human liver microsomes assessed as glucuronide conjugate metabolite level at 50 uM after 120 mins by liquid chromatography-electrospray ionization ion trap mass spectrometry in presence of UDPGA; type: ADME; conditions: 2 h
In short: (§3)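 Pooled human liver microsomes, 1.0 mg/ml protein, in 50 mM Tris-HCl pH 7.4 with 10 mM MgCl₂, 2 mM UDPGA and 25 µg/mL alamethicin. Preincubated 3 min at 37°C, started with substrate 50 µM (final MeOH 0.1%), run 120 min, stopped with ice-cold acetonitrile. Time-0 controls; duplicates. Analysed by LC/ESI ion-trap MSn.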

[5] = Drug excretion in Sprague-Dawley rat feces assessed as metabolite 2 ((20S,24S)-epoxydammarane-3,12,25-triol) level at 100 mg/kg/day, po qd for 11 days administered via gavage by liquid chromatography-electrospray ionization ion trap mass spectrometry; type: ADME, organism-based; set-up: route oral; conditions: in vivo, 264 h
In short: (§4)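 Rats given PPD by gavage at 100 mg/kg/day once daily for 11 days, as a 10 mg/ml solution in 0.5% carboxymethyl cellulose sodium, 0.5% polysorbate-80 and 99% saline; 20 rats housed singly in metabolic cages. Feces collected over 0–288 h and frozen at -20°C; blank feces taken before dosing.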

[6] = Drug excretion in Sprague-Dawley rat feces assessed as metabolite 3 ((20S,24R)-epoxydammarane-3,12,25-triol) level at 100 mg/kg/day, po qd for 11 days administered via gavage by liquid chromatography-electrospray ionization ion trap mass spectrometry; type: ADME, organism-based; set-up: route oral; conditions: in vivo, 264 h; in short: as §4
[7] = Drug excretion in Sprague-Dawley rat feces assessed as metabolite 4 ((20S,24S)-epoxydammarane-12,25-diol-3-one) level at 100 mg/kg/day, po qd for 11 days administered via gavage by liquid chromatography-electrospray ionization ion trap mass spectrometry; type: ADME, organism-based; set-up: route oral; conditions: in vivo, 264 h; in short: as §4
[8] = Drug excretion in Sprague-Dawley rat feces assessed as metabolite 5 ((20S,24R)-epoxydammarane-12,25-diol-3-one) level at 100 mg/kg/day, po qd for 11 days administered via gavage by liquid chromatography-electrospray ionization ion trap mass spectrometry; type: ADME, organism-based; set-up: route oral; conditions: in vivo, 264 h; in short: as §4
[9] = Oral bioavailability in rat at 25 mg/kg; type: ADME, organism-based; conditions: in vivo
[10] = Oral bioavailability in dog at 8 mg/kg; type: ADME, organism-based, Canis lupus familiaris; conditions: in vivo
[11] = Retention time of the compound at 100 uM measured after 60 mins by liquid chromatography-electrospray ionization ion trap mass spectrometry in presence of 10 uM 3-chloroperoxybenzoic acid; type: physicochemical; conditions: 1 h
In short: (§5)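 PPD 100 µM oxidised chemically with m-CPBA 10 µM in CH₂Cl₂, stirred at room temperature for 15 and 60 min. Mixture poured into Na₂CO₃-saturated ice water and extracted three times with ether before LC/MS analysis.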

[12] = Drug metabolism in human hepatocytes assessed as metabolite 6-2 ((3R,6S)-6-((3S,5R,8R,9R,10R,12R,14R,17S)-3,12-dihydroxy-4,4,8,10,14-pentamethylhexadecahydro-1H-cyclopenta[a]phenanthren-17-yl)-2-methylheptane-2,3,6-triol) formation at 50 uM after 180 mins by liquid chromatography-electrospray ionization ion trap mass spectrometry; type: ADME, cell-based, Hepatocyte; conditions: 3 h
[13] = Drug metabolism in human hepatocytes assessed as metabolite 7-1 ((2S,3S,4S,5R,6S)-6-(2-((2S,5S)-5-((3S,5R,8R,9R,10R,12R,14R,17S)-3,12-dihydroxy-4,4,8,10,14-pentamethylhexadecahydro-1H-cyclopenta[a]phenanthren-17-yl)-5-methyltetrahydrofuran-2-yl)propan-2-yloxy)-3,4,5-trihydroxytetrahydro-2H-pyran-2-carboxylic acid) formation at 50 uM after 180 mins by liquid chromatography-electrospray ionization ion trap mass spectrometry; type: ADME, cell-based, Hepatocyte; conditions: 3 h
[14] = Drug metabolism in human hepatocytes assessed as metabolite 7-2 ((2S,3S,4S,5R,6S)-6-(2-((2R,5S)-5-((3S,5R,8R,9R,10R,12R,14R,17S)-3,12-dihydroxy-4,4,8,10,14-pentamethylhexadecahydro-1H-cyclopenta[a]phenanthren-17-yl)-5-methyltetrahydrofuran-2-yl)propan-2-yloxy)-3,4,5-trihydroxytetrahydro-2H-pyran-2-carboxylic acid) formation at 50 uM after 180 mins by liquid chromatography-electrospray ionization ion trap mass spectrometry; type: ADME, cell-based, Hepatocyte; conditions: 3 h
[15] = tested on: Liver microsome; assay: Drug metabolism in mixed human liver microsomes assessed as metabolite 6 ((24S,25)-epoxydammarane-3,12,20-triol formation at 50 uM after 60 mins by liquid chromatography-electrospray ionization ion trap mass spectrometry; type: ADME; conditions: 1 h
In short: (§6)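 Pooled human liver microsomes, 1.0 mg/ml protein, with substrate 50 µM in 100 mM potassium phosphate pH 7.4 (final MeOH 0.1% v/v). Preincubated 3 min at 37°C, started with NADPH 2.0 mM, run 60 min, stopped with ice-cold acetonitrile. Controls lacked NADPH or substrate; duplicates. Metabolites profiled by LC/ESI ion-trap MSn.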

[16] = tested on: Liver microsome; assay: Drug metabolism in mixed human liver microsomes assessed as metabolite 2 ((20S,24S)-epoxydammarane-3,12,25-triol) formation at 50 uM after 60 mins by liquid chromatography-electrospray ionization ion trap mass spectrometry; type: ADME; conditions: 1 h; in short: as §6
[17] = tested on: Liver microsome; assay: Drug metabolism in mixed human liver microsomes assessed as metabolite 3 ((20S,24R)-epoxydammarane-3,12,25-triol) formation at 50 uM after 60 mins by liquid chromatography-electrospray ionization ion trap mass spectrometry; type: ADME; conditions: 1 h; in short: as §6
[18] = tested on: Liver microsome; assay: Drug metabolism in mixed human liver microsomes assessed as metabolite 4 ((20S,24S)-epoxydammarane-12,25-diol-3-one) formation at 50 uM after 60 mins by liquid chromatography-electrospray ionization ion trap mass spectrometry; type: ADME; conditions: 1 h; in short: as §6
[19] = tested on: Liver microsome; assay: Drug metabolism in mixed human liver microsomes assessed as metabolite 5 ((20S,24R)-epoxydammarane-12,25-diol-3-one) formation at 50 uM after 60 mins by liquid chromatography-electrospray ionization ion trap mass spectrometry; type: ADME; conditions: 1 h; in short: as §6
[20] = Drug metabolism in human hepatocytes assessed as metabolite 6 ((24S,25)-epoxydammarane-3,12,20-triol formation at 50 uM after 180 mins by liquid chromatography-electrospray ionization ion trap mass spectrometry; type: ADME, cell-based, Hepatocyte; conditions: 3 h
[21] = Drug metabolism in human hepatocytes assessed as metabolite 2 ((20S,24S)-epoxydammarane-3,12,25-triol) formation at 50 uM after 180 mins by liquid chromatography-electrospray ionization ion trap mass spectrometry; type: ADME, cell-based, Hepatocyte; conditions: 3 h
[22] = Drug metabolism in human hepatocytes assessed as metabolite 3 ((20S,24R)-epoxydammarane-3,12,25-triol) formation at 50 uM after 180 mins by liquid chromatography-electrospray ionization ion trap mass spectrometry; type: ADME, cell-based, Hepatocyte; conditions: 3 h
[23] = Drug metabolism in human hepatocytes assessed as metabolite 4 ((20S,24S)-epoxydammarane-12,25-diol-3-one) formation at 50 uM after 180 mins by liquid chromatography-electrospray ionization ion trap mass spectrometry; type: ADME, cell-based, Hepatocyte; conditions: 3 h
[24] = Drug metabolism in human hepatocytes assessed as metabolite 5 ((20S,24R)-epoxydammarane-12,25-diol-3-one) formation at 50 uM after 180 mins by liquid chromatography-electrospray ionization ion trap mass spectrometry; type: ADME, cell-based, Hepatocyte; conditions: 3 h
[25] = Drug metabolism in human hepatocytes assessed as metabolite 6-1 ((3S,6S)-6-((3S,5R,8R,9R,10R,12R,14R,17S)-3,12-dihydroxy-4,4,8,10,14-pentamethylhexadecahydro-1H-cyclopenta[a]phenanthren-17-yl)-2-methylheptane-2,3,6-triol) formation at 50 uM after 180 mins by liquid chromatography-electrospray ionization ion trap mass spectrometry; type: ADME, cell-based, Hepatocyte; conditions: 3 h
[26] = Drug excretion in Sprague-Dawley rat feces treated with 20(S)-protopanaxadiol at 100 mg/kg/day, po qd for 11 days administered via gavage by liquid chromatography-electrospray ionization ion trap mass spectrometry; type: ADME, organism-based; set-up: route oral; conditions: in vivo, 264 h
In short: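 PPD given by gavage at 10 mg/ml in 0.5% carboxymethyl cellulose sodium, 0.5% polysorbate-80 and 99% saline; 20 rats, one per metabolic cage. Feces collected over 0–288 h (48 h after last dose), blanks taken before dosing, frozen at -20°C.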

[27] = Retention time of the compound treated with 20(S)-protopanaxadiol at 100 uM measured after 60 mins by liquid chromatography-electrospray ionization ion trap mass spectrometry in presence of 10 uM 3-chloroperoxybenzoic acid; type: physicochemical; conditions: 1 h; in short: as §5
[28] = tested on: Hepatocyte; assay: Drug level in human hepatocytes treated with 20(S)-protopanaxadiol at 50 uM after 180 mins by liquid chromatography-electrospray ionization ion trap mass spectrometry; type: ADME, cell-based; conditions: 3 h; in short: as §1
[29] = tested on: Liver microsome; assay: Drug metabolism in mixed human liver microsomes assessed as metabolite 7-1 ((2S,3S,4S,5R,6S)-6-(2-((2S,5S)-5-((3S,5R,8R,9R,10R,12R,14R,17S)-3,12-dihydroxy-4,4,8,10,14-pentamethylhexadecahydro-1H-cyclopenta[a]phenanthren-17-yl)-5-methyltetrahydrofuran-2-yl)propan-2-yloxy)-3,4,5-trihydroxytetrahydro-2H-pyran-2-carboxylic acid) formation at 50 uM after 120 mins by liquid chromatography-electrospray ionization ion trap mass spectrometry in presence of UDPGA; type: ADME; in short: as §3
[30] = tested on: Liver microsome; assay: Retention time of the compound in mixed human liver microsomes treated with 20(S)-protopanaxadiol at 50 uM after 60 mins by liquid chromatography-electrospray ionization ion trap mass spectrometry; type: ADME; conditions: 1 h
In short: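 Pooled HLM protein 1.0 mg/ml with substrate 50 µM in 100 mM potassium phosphate pH 7.4, 0.1% (v/v) final MeOH. Preincubated 3 min at 37°C, started with 2.0 mM NADPH, incubated 60 min. Stopped with equal volume ice-cold acetonitrile. Controls lacked NADPH or substrate, in duplicate. Analysed on C8 reversed-phase column, formic acid methanol/ammonium acetate gradient, ESI ion trap MSⁿ.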

Compound: CC(C)=CCC[C@](C)(O)[C@H]1CC[C@]2(C)[C@@H]1[C@H](O)C[C@@H]1[C@@]3(C)CC[C@H](O)C(C)(C)[C@@H]3CC[C@]12C
Drug metabolism [4]: metabolite_not_detected | Drug excretion [5]: metabolite_detected | Drug excretion [6]: metabolite_detected | Drug excretion [7]: metabolite_detected | Drug excretion [8]: metabolite_detected | bioavailability [9]: 31% | bioavailability [10]: 9.6% | Retention_time [11]: 22.3 min | Drug metabolism [12]: metabolite_detected | Drug metabolism [13]: metabolite_detected | Drug metabolism [14]: metabolite_detected | Drug metabolism [15]: metabolite_detected | Drug metabolism [16]: metabolite_detected | Drug metabolism [17]: metabolite_detected | Drug metabolism [18]: metabolite_detected | Drug metabolism [19]: metabolite_detected | Drug metabolism [20]: metabolite_detected | Drug metabolism [21]: metabolite_detected | Drug metabolism [22]: metabolite_detected | Drug metabolism [23]: metabolite_detected | Drug metabolism [24]: metabolite_detected | Drug metabolism [25]: metabolite_detected

Compound: CC(C)(O)[C@@H]1CC[C@@](C)([C@H]2CC[C@]3(C)[C@@H]2[C@H](O)C[C@@H]2[C@@]4(C)CC[C@H](O)C(C)(C)[C@@H]4CC[C@]23C)O1
Drug excretion [26]: metabolite_detected | Retention_time [27]: 19.2 min | Drug metabolism [28]: metabolite_detected | Drug metabolism [29]: metabolite_detected | Retention_time [30]: 19.2 min

Results, then the molecule that gave them:

Retention_time [1]: 15.8 min
Compound: CC(C)(O)[C@H](O)CC[C@](C)(O)[C@H]1CC[C@]2(C)[C@@H]1[C@H](O)C[C@@H]1[C@@]3(C)CC[C@H](O)C(C)(C)[C@@H]3CC[C@]12C

Drug metabolism [2]: metabolite_detected | Retention_time [1]: 16 min
Compound: CC(C)(O[C@@H]1O[C@H](C(=O)O)[C@@H](O)[C@H](O)[C@H]1O)[C@@H]1CC[C@@](C)([C@H]2CC[C@]3(C)[C@@H]2[C@H](O)C[C@@H]2[C@@]4(C)CC[C@H](O)C(C)(C)[C@@H]4CC[C@]23C)O1

Drug metabolism [3]: metabolite_detected | Retention_time [1]: 16.9 min
Compound: CC(C)(O[C@@H]1O[C@H](C(=O)O)[C@@H](O)[C@H](O)[C@H]1O)[C@H]1CC[C@@](C)([C@H]2CC[C@]3(C)[C@@H]2[C@H](O)C[C@@H]2[C@@]4(C)CC[C@H](O)C(C)(C)[C@@H]4CC[C@]23C)O1
